In the RNAGym collection of RNA variant scans (doi:10.1126/science.aae0568):
Fewer inactive variants are shown than the library holds.

B1: tRNA (parent)
chain: GUUCCGUUGGCGUAAUGGUAACGCGUCUCCCUCCUAAGGAGAAGACUGCGGGUUCGAGUCCCGUACGGAACG

Variants of: B1
Assay: yeast fitness relative to wild type (ratio to wild type); higher = fitter; tRNA-Arg(CCU), competitive growth, 37 C, YPD
Method in brief: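 Start and end populations of a pooled competition were compared by 100-nucleotide paired-end sequencing of gene amplicons. The Saccharomyces cerevisiae strains carried tRNA-Arg(CCU) gene variants at the native genomic locus, synthesised with a 3% per-site mutation rate at 69 sites, and competed in YPD at 37°C for 24 hours in six parallel replicates. Darwinian fitness relative to wild type was based on the change in genotype frequencies. Genotypes required ≥ 100 starting reads, and estimates < 0.5 were set to 0.5.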
For U32G G51A C55G, the yeast fitness was ≤ 0.5. In the case of U32G G56A G63C, the yeast fitness is reported as ≤ 0.5. In the case of U32G G56C, the yeast fitness is reported as ≤ 0.5. Work on U32G G67C yielded a yeast fitness of 0.59. Work on U32G G68C yielded a yeast fitness of 0.703. In the case of U32G U35A G38C C46G, the yeast fitness is reported as ≤ 0.5. Work on U32G U35A G38C G51C C66U yielded a yeast fitness of 0.579. For U32G U35A G48A G63C A69G, the yeast fitness was 0.524. With U32G U35G A36C A37G C61G A70G the yeast fitness was ≤ 0.5. Work on U32G U35G A36C C61G A70G yielded a yeast fitness of 0.583. In the case of U32G U59C C61A, the yeast fitness is reported as ≤ 0.5. For C33A A36C A43U C46G C62G A69U, the yeast fitness was ≤ 0.5. In the case of C33A A36C C46G C62G A69U, the yeast fitness is reported as ≤ 0.5. For C33A A36U C62U, the yeast fitness was ≤ 0.5. In the case of C33A A36U G63A, the yeast fitness is reported as ≤ 0.5. With C33A A37C the yeast fitness was ≤ 0.5. C33A A37G showed a yeast fitness of 0.531. Variant C33A A37U C62A A70C has a yeast fitness of 0.605. C33A A40G showed a yeast fitness of 0.683. With C33A A40U C55U C62U the yeast fitness was ≤ 0.5. Variant C33A A42C A45C U47G has a yeast fitness of 0.515. For C33A A43C G50A A57U C60G, the yeast fitness was ≤ 0.5. For C33A A43G A45C C60A, the yeast fitness was 0.564. In the case of C33A A45G A70U, the yeast fitness is reported as 0.638. In the case of C33A A57G, the yeast fitness is reported as 0.781. For C33A A57U, the yeast fitness was 0.564. With C33A A70U the yeast fitness was 0.655. For C33A C34A, the yeast fitness was 0.621. C33A C34G showed a yeast fitness of 0.755. For C33A C34G C60A A70C, the yeast fitness was ≤ 0.5. In the case of C33A C34G G50A, the yeast fitness is reported as 0.517. For C33A C34G G50A A70U, the yeast fitness was ≤ 0.5. In the case of C33A C34U G52A A57G, the yeast fitness is reported as ≤ 0.5. Variant C33A C46G C60U has a yeast fitness of 0.76. With C33A C46U U59C G67A G68C the yeast fitness was ≤ 0.5. For C33A C49U G52A A70C, the yeast fitness was ≤ 0.5. For C33A C55G, the yeast fitness was 0.564. Work on C33A C61A C62U C66U yielded a yeast fitness of 0.562. C33A G38C C46A G58C gave a yeast fitness of 0.698. For C33A G39C C49U U54A, the yeast fitness was ≤ 0.5. For C33A G39C C49U U54A G68A, the yeast fitness was ≤ 0.5. For C33A G39C G41C G44C A69C, the yeast fitness was 0.577. In the case of C33A G50A, the yeast fitness is reported as 0.545. With C33A G58C C62G U64G the yeast fitness was ≤ 0.5. In the case of C33A U35A A70C, the yeast fitness is reported as ≤ 0.5. Work on C33A U35A C62U yielded a yeast fitness of 0.617. For C33A U35C C46U C49U G52C C61U C66U A69U, the yeast fitness was 0.528. For C33A U35G C49U A65U, the yeast fitness was ≤ 0.5. In the case of C33A U54C C55G, the yeast fitness is reported as ≤ 0.5. With C33A U54G A70C the yeast fitness was ≤ 0.5. With C33G A36G the yeast fitness was 0.699. For C33G A36U A57C, the yeast fitness was ≤ 0.5. For C33G A37G A43C G58C, the yeast fitness was 0.547. In the case of C33G A37G C46A C49U, the yeast fitness is reported as ≤ 0.5. C33G A37U A40C A69U gave a yeast fitness of 0.543. In the case of C33G A40C C62G, the yeast fitness is reported as ≤ 0.5. C33G A40G C66G gave a yeast fitness of 0.698. C33G A40U A70G gave a yeast fitness of 0.545. In the case of C33G A40U G56A, the yeast fitness is reported as ≤ 0.5. With C33G A42C C49G G58C C62G the yeast fitness was 0.513. In the case of C33G A42C C66G A70G, the yeast fitness is reported as ≤ 0.5. In the case of C33G A42G G52A A70U, the yeast fitness is reported as ≤ 0.5. For C33G A42G G52A C62A A70U, the yeast fitness was 0.589. In the case of C33G A42G G52A C62U A70U, the yeast fitness is reported as ≤ 0.5. For C33G A42U A45G, the yeast fitness was ≤ 0.5. In the case of C33G A42U C61G, the yeast fitness is reported as ≤ 0.5. C33G A42U G63A showed a yeast fitness of 0.516. With C33G A43G U59A the yeast fitness was ≤ 0.5. In the case of C33G A45G C55G G56C, the yeast fitness is reported as ≤ 0.5. In the case of C33G A45G U64A, the yeast fitness is reported as 0.586. For C33G A45U C46U G56C, the yeast fitness was ≤ 0.5. In the case of C33G A45U G51C, the yeast fitness is reported as ≤ 0.5. Work on C33G A45U G56C yielded a yeast fitness of 0.637. For C33G A57G C61G G63A A65G C66U, the yeast fitness was ≤ 0.5. In the case of C33G A57U G68A A69U, the yeast fitness is reported as ≤ 0.5. In the case of C33G A65G, the yeast fitness is reported as 0.734. C33G A70G gave a yeast fitness of 0.633. With C33G C34G C46G the yeast fitness was ≤ 0.5. In the case of C33G C34U A65U, the yeast fitness is reported as 0.629. For C33G C34U G38C U47A, the yeast fitness was 0.517. Work on C33G C49A C55G G56C yielded a yeast fitness of 0.561. In the case of C33G C55A G58A, the yeast fitness is reported as 0.609. C33G C60A gave a yeast fitness of 0.715. In the case of C33G C60A C66G, the yeast fitness is reported as ≤ 0.5. In the case of C33G C60G, the yeast fitness is reported as ≤ 0.5. In the case of C33G C61A C62U, the yeast fitness is reported as ≤ 0.5. In the case of C33G C61G, the yeast fitness is reported as 0.815. For C33G C62A G63C, the yeast fitness was ≤ 0.5. With C33G C62A G67C the yeast fitness was ≤ 0.5. In the case of C33G C62U, the yeast fitness is reported as 0.758. With C33G C66A the yeast fitness was ≤ 0.5. Variant C33G C66U has a yeast fitness of 0.787. Variant C33G G38A has a yeast fitness of 0.684. In the case of C33G G38C C46A, the yeast fitness is reported as 0.551. Variant C33G G38C G41C A43C U47G G67C has a yeast fitness of 0.582. For C33G G39C C55A, the yeast fitness was ≤ 0.5. In the case of C33G G39U A69C, the yeast fitness is reported as ≤ 0.5. In the case of C33G G41A A69C, the yeast fitness is reported as ≤ 0.5. For C33G G41A G50A, the yeast fitness was 0.624. For C33G G41C A43C, the yeast fitness was ≤ 0.5. Work on C33G G44A G56A A65G yielded a yeast fitness of 0.554. For C33G G44A G56A C61U, the yeast fitness was ≤ 0.5. In the case of C33G G44A U47C A57G, the yeast fitness is reported as ≤ 0.5. Work on C33G G48A yielded a yeast fitness of 0.629. Work on C33G G51A A65C yielded a yeast fitness of 0.709. For C33G G51C G68A A69C, the yeast fitness was 0.607. With C33G G52A the yeast fitness was 0.582. With C33G G52A G56U the yeast fitness was ≤ 0.5. In the case of C33G G52A U64C C66U G67A, the yeast fitness is reported as ≤ 0.5. C33G G67A gave a yeast fitness of 0.672. With C33G U35A the yeast fitness was ≤ 0.5. C33G U35C showed a yeast fitness of 0.603. In the case of C33G U35C U59A, the yeast fitness is reported as 0.594. In the case of C33G U35C U59A A69U, the yeast fitness is reported as 0.657. With C33G U47A the yeast fitness was 0.579. With C33G U47G G56A A57G A69U the yeast fitness was ≤ 0.5. Work on C33G U53A yielded a yeast fitness of 0.65. Work on C33G U53A C60U yielded a yeast fitness of 0.637. In the case of C33G U64A, the yeast fitness is reported as ≤ 0.5. With C33U A36C A37G U64C the yeast fitness was ≤ 0.5. For C33U A36C A43G A57U, the yeast fitness was ≤ 0.5. In the case of C33U A36C U54C, the yeast fitness is reported as ≤ 0.5. For C33U A36G G41A C61G, the yeast fitness was ≤ 0.5. In the case of C33U A37C G67U A69U, the yeast fitness is reported as ≤ 0.5. Variant C33U A40G has a yeast fitness of 0.71. C33U A42C showed a yeast fitness of 0.63. C33U A42C A70G gave a yeast fitness of 0.75. With C33U A42C G68U the yeast fitness was 0.538. With C33U A42C U64C A70G the yeast fitness was ≤ 0.5. In the case of C33U A42G C46A, the yeast fitness is reported as 0.644. For C33U A43C, the yeast fitness was 0.656. With C33U A43C G63C the yeast fitness was ≤ 0.5. For C33U A43G G52A, the yeast fitness was ≤ 0.5. C33U A43U showed a yeast fitness of 0.898. With C33U A43U C49A G50C C61U C66U the yeast fitness was ≤ 0.5. For C33U A43U C49G G50C A65C, the yeast fitness was ≤ 0.5. For C33U A43U C49G G50C C60G, the yeast fitness was ≤ 0.5. For C33U A43U C55U, the yeast fitness was ≤ 0.5. C33U A45U showed a yeast fitness of 0.837. C33U A45U G68A showed a yeast fitness of 0.67. In the case of C33U A57G C66U, the yeast fitness is reported as ≤ 0.5. Work on C33U A65C G68C yielded a yeast fitness of 0.504. Work on C33U A65U yielded a yeast fitness of 0.816. For C33U A65U C66U, the yeast fitness was ≤ 0.5. Work on C33U A70C yielded a yeast fitness of 0.832. C33U A70U gave a yeast fitness of 0.902. With C33U C34A the yeast fitness was 0.574. With C33U C34A A43C G48A the yeast fitness was ≤ 0.5. With C33U C34A G38C G52A the yeast fitness was ≤ 0.5. Work on C33U C34A U53G U54A yielded a yeast fitness of 0.588. Variant C33U C34U G38A G51A C55A A65U has a yeast fitness of 0.566. Work on C33U C46A C55G yielded a yeast fitness of 0.604. C33U C46U G68C showed a yeast fitness of 0.615. For C33U C49G C60G C62G G63A, the yeast fitness was ≤ 0.5. In the case of C33U C49G G52C, the yeast fitness is reported as 0.501. With C33U C55U the yeast fitness was 0.586. For C33U C55U A70U, the yeast fitness was 0.627. Work on C33U C61A G63C A65G yielded a yeast fitness of 0.549. In the case of C33U C61U A69G, the yeast fitness is reported as ≤ 0.5. C33U C61U C66G gave a yeast fitness of 0.543. For C33U C62A, the yeast fitness was 0.824. C33U C62G showed a yeast fitness of 0.632. With C33U C62U G63A the yeast fitness was ≤ 0.5. With C33U G38A C46U the yeast fitness was 0.562. In the case of C33U G39A, the yeast fitness is reported as 0.626. For C33U G39A A57G C66U, the yeast fitness was 0.557. Work on C33U G39C yielded a yeast fitness of 0.622.
